Data: ChEMBL document CHEMBL4020827, “Targeting Multiple Effector Pathways in Pancreatic Ductal Adenocarcinoma with a G-Quadruplex-Binding Small Molecule” (J Med Chem, 2018)
Activity calls are given as the source filed them. The rule behind the calls is not given here.

Assays:
PANC-1 [1] = assay: Effect on GLI4 gene expression in human PANC1 cells at 400 nM after 24 hrs by RNA sequence analysis relative to control; format: functional
Summary of the method: (§1)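 PANC-1 (0.35 x 10^6) or MIA PaCa-2 (1.5 x 10^6) cells seeded overnight in 60 mm plates, then exposed to 400 nM compound for 6 or 24 h; untreated cells as controls. Cells were mycoplasma-free and STR-certified. Differential expression by RNA-seq, called at FDR < 0.1.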

MIA PaCa-2 [2] = assay: Effect on ROBO3 gene expression in human MIAPaCa2 cells at 400 nM after 6 hrs by RNA sequence analysis relative to control; format: functional
Summary of the method: (§2)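 RNA-seq: cells seeded overnight in 60 mm plates (PANC-1 0.35 x 10^6, MIA PaCa-2 1.5 x 10^6 cells/well), then exposed to 400 nM compound for 6 or 24 h against untreated controls. Cell lines mycoplasma-free by RNA-capture ELISA and STR-profiled. Differentially expressed genes called at FDR < 0.1.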

MIA PaCa-2 [3] = assay: Effect on TEAD3 gene expression in human MIAPaCa2 cells at 400 nM after 6 hrs by RNA sequence analysis relative to control; format: functional; summary of the method: as §2
MIA PaCa-2 [4] = assay: Effect on AKT1S1 gene expression in human MIAPaCa2 cells at 400 nM after 24 hrs by RNA sequence analysis relative to control; format: functional; summary of the method: as §1
PANC-1 [5] = assay: Effect on ROBO3 gene expression in human PANC1 cells at 400 nM after 6 hrs by RNA sequence analysis relative to control; format: functional; summary of the method: as §2
A549 = assay: Growth inhibition of human A549 cells after 96 hrs by SRB assay; format: functional, cell-based; conditions: A549, 96 h
Summary of the method: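 Cell lines kept at 37 °C, 5% CO2 in medium with 10% FBS and 2 mM L-glutamine. Compound dissolved in water, filter-sterilised, 10 mM stock diluted into media. Growth read by 96 h sulforhodamine B assay, absorbance at 540 nm. IC50 taken from mean absorbance per concentration as % of untreated wells, >3 individual determinations with standard deviations.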

MIA PaCa-2 [6] = assay: Antitumor activity against human MIAPaCa2 cells xenografted in CD-1 nude mouse assessed as change in tumor volume at 10 mg/kg, iv administered twice weekly for 4 weeks measured on day 29 relative to control; format: functional
Summary of the method: (§3)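 Female CD-1 nude mice (2-3 months, 20−25 g) given 5 x 10^6 MIA PaCa-2 cells subcutaneously in right flank with Matrigel; dosing began once tumors were established (approx. 13 days, mean 0.05 cm3). Eight mice/group, IV in saline twice weekly for 28 days (8 doses) against a saline group. Tumors measured by calliper (length × width × height × π/6), with body weight. Student's t test.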

MIA PaCa-2 [7] = assay: Effect on PRKCZ gene expression in human MIAPaCa2 cells at 400 nM after 6 hrs by RNA sequence analysis relative to control; format: functional; summary of the method: as §2
PANC-1 [8] = assay: Effect on GLI1 gene expression in human PANC1 cells at 400 nM after 24 hrs by RNA sequence analysis relative to control; format: functional; summary of the method: as §1
[9] = Solubility of the compound in saline; format: physicochemical
MIA PaCa-2 [10] = assay: Effect on ARF6 gene expression in human MIAPaCa2 cells at 400 nM after 6 hrs by RNA sequence analysis relative to control; format: functional; summary of the method: as §1
PANC-1 [11] = assay: Effect on PRKCZ gene expression in human PANC1 cells at 400 nM after 24 hrs by RNA sequence analysis relative to control; format: functional; summary of the method: as §2
MIA PaCa-2 [12] = assay: Effect on MAPK11 gene expression in human MIAPaCa2 cells at 400 nM after 24 hrs by RNA sequence analysis relative to control; format: functional
MIA PaCa-2 [13] = assay: Effect on ARF6 gene expression in human MIAPaCa2 cells at 400 nM after 24 hrs by RNA sequence analysis relative to control; format: functional; summary of the method: as §1
PANC-1 [14] = assay: Effect on CBFA2T3 gene expression in human PANC1 cells at 400 nM after 6 hrs by RNA sequence analysis relative to control; format: functional; summary of the method: as §1
MIA PaCa-2 [15] = assay: Effect on MAPK12 gene expression in human MIAPaCa2 cells at 400 nM after 6 hrs by RNA sequence analysis relative to control; format: functional
Homo sapiens = organism: Homo sapiens; assay: Stabilization of G-quadruplex DNA in human PANC1 cells assessed as increase in BG4 foci at 400 nM after 6 to 24 hrs by FITC/Cy5/DAPI staining based immunofluorescence assay; format: cell-based
MIA PaCa-2 [16] = assay: Effect on PLXNA1 gene expression in human MIAPaCa2 cells at 400 nM after 24 hrs by RNA sequence analysis relative to control; format: functional
PANC-1 [17] = assay: Effect on AKT1 gene expression in human PANC1 cells at 400 nM after 24 hrs by RNA sequence analysis relative to control; format: functional; summary of the method: as §1
MIA PaCa-2 [18] = assay: Effect on PARD6A gene expression in human MIAPaCa2 cells at 400 nM after 6 hrs by RNA sequence analysis relative to control; format: functional
MIA PaCa-2 [19] = assay: Effect on TP73 gene expression in human MIAPaCa2 cells at 400 nM after 6 hrs by RNA sequence analysis relative to control; format: functional; summary of the method: as §2
PANC-1 [20] = assay: Effect on mLST8 gene expression in human PANC1 cells at 400 nM after 6 hrs by RNA sequence analysis relative to control; format: functional
MIA PaCa-2 [21] = assay: Effect on PRDM16 gene expression in human MIAPaCa2 cells at 400 nM after 6 hrs by RNA sequence analysis relative to control; format: functional
MIA PaCa-2 [22] = assay: Antitumor activity against human MIAPaCa2 cells xenografted in CD-1 nude mouse assessed as change in tumor volume at 15 mg/kg, iv administered twice weekly for 4 weeks measured on day 62 relative to control; format: functional; summary of the method: as §3
MIA PaCa-2 [23] = assay: Effect on MAPK9 gene expression in human MIAPaCa2 cells at 400 nM after 24 hrs by RNA sequence analysis relative to control; format: functional
MIA PaCa-2 [24] = assay: Effect on mLST8 gene expression in human MIAPaCa2 cells at 400 nM after 24 hrs by RNA sequence analysis relative to control; format: functional; summary of the method: as §2
PANC-1 [25] = assay: Effect on TEAD2 gene expression in human PANC1 cells at 400 nM after 6 hrs by RNA sequence analysis relative to control; format: functional; summary of the method: as §2
MIA PaCa-2 [26] = assay: Effect on TP73 gene expression in human MIAPaCa2 cells at 400 nM after 24 hrs by RNA sequence analysis relative to control; format: functional; summary of the method: as §2
MIA PaCa-2 [27] = assay: Effect on SMO gene expression in human MIAPaCa2 cells at 400 nM after 24 hrs by RNA sequence analysis relative to control; format: functional; summary of the method: as §2
PANC-1 [28] = assay: Effect on TP73 gene expression in human PANC1 cells at 400 nM after 6 hrs by RNA sequence analysis relative to control; format: functional; summary of the method: as §2
PANC-1 [29] = assay: Effect on FASN gene expression in human PANC1 cells at 400 nM after 6 hrs by RNA sequence analysis relative to control; format: functional; summary of the method: as §1
PANC-1 [30] = assay: Effect on AKT1 gene expression in human PANC1 cells at 400 nM after 6 hrs by RNA sequence analysis relative to control; format: functional; summary of the method: as §1
PANC-1 [31] = assay: Effect on CTBP1 gene expression in human PANC1 cells at 400 nM after 24 hrs by RNA sequence analysis relative to control; format: functional; summary of the method: as §1
PANC-1 [32] = assay: Effect on PLXNA1 gene expression in human PANC1 cells at 400 nM after 6 hrs by RNA sequence analysis relative to control; format: functional

Q: For O=C1c2ccc3c4c(c(NCCN5CCCC5)cc(c24)C(=O)N1CCCN1CCOCC1)C(=O)N(CCCN1CCOCC1)C3=O, which log2FC (PANC-1 [1]) is on record?
A: -1.71

Q: And the log2FC (MIA PaCa-2 [2])?
A: -0.86

Q: And the log2FC (MIA PaCa-2 [3])?
A: -1.06

Q: And the log2FC (MIA PaCa-2 [4])?
A: -1.09

Q: What about the log2FC (PANC-1 [5]) of the same molecule?
A: -0.75

Q: And the IC50 (A549)?
A: 0.024 µM

Q: And the Activity (MIA PaCa-2 [6])?
A: -53.3%

Q: What about the log2FC (MIA PaCa-2 [7]) of the same molecule?
A: -1.87

Q: And the log2FC (PANC-1 [8])?
A: -0.57

Q: What about the solubility [9] of the same molecule?
A: > 10000 µg/mL

Q: What about the log2FC (MIA PaCa-2 [10]) of the same molecule?
A: -0.89

Q: What about the log2FC (PANC-1 [11]) of the same molecule?
A: -1.23

Q: And the log2FC (MIA PaCa-2 [12])?
A: -2.56

Q: What about the log2FC (MIA PaCa-2 [13]) of the same molecule?
A: -0.54

Q: And the log2FC (PANC-1 [14])?
A: -2.18

Q: What about the log2FC (MIA PaCa-2 [15]) of the same molecule?
A: -0.47

Q: And the Activity (Homo sapiens)?
A: Active

Q: And the log2FC (MIA PaCa-2 [16])?
A: -1.56

Q: What about the log2FC (PANC-1 [17]) of the same molecule?
A: -1.04

Q: And the log2FC (MIA PaCa-2 [18])?
A: -0.83

Q: What about the log2FC (MIA PaCa-2 [19]) of the same molecule?
A: -2.36

Q: And the log2FC (PANC-1 [20])?
A: -0.54

Q: What about the log2FC (MIA PaCa-2 [21]) of the same molecule?
A: -2.73

Q: What about the Activity (MIA PaCa-2 [22]) of the same molecule?
A: -85%

Q: And the log2FC (MIA PaCa-2 [23])?
A: -0.6

Q: What about the log2FC (MIA PaCa-2 [24]) of the same molecule?
A: -1.28

Q: And the log2FC (PANC-1 [25])?
A: -0.22

Q: And the log2FC (MIA PaCa-2 [26])?
A: -1.19

Q: And the log2FC (MIA PaCa-2 [27])?
A: -1.21

Q: And the log2FC (PANC-1 [28])?
A: -1.44

Q: And the log2FC (PANC-1 [29])?
A: -0.73

Q: What about the log2FC (PANC-1 [30]) of the same molecule?
A: -0.18

Q: And the log2FC (PANC-1 [31])?
A: -0.98

Q: And the log2FC (PANC-1 [32])?
A: -0.84
